Results collected from several papers.
CDKL1: Cyclin-dependent kinase-like 1 (CDKL1, Homo sapiens, UniProt Q00532)
ULK1: Serine/threonine-protein kinase ULK1 (ULK1, Homo sapiens, UniProt O75385)

With Cn1c2c(c3ccc(Cl)c(Cl)c31)C(C#N)C1(CCCCC1)NC2=O (racemic) the ΔTm was 0.4 °C (CDKL1; thermal stability, DSF; 10 µM).
NS(=O)(=O)c1ccc(CNc2nc(Nc3cccc(CN4CCOCC4)c3)ncc2Br)cc1 gave a remaining activity of 50% (ULK1; enzyme activity, inhibitor, radiometric; 1 µM).
Cn1c2c(c3ccc(Cl)c(Cl)c31)C(C#N)C1(CCCC1)NC2=O (stereo not shown) gave a ΔTm of 0 °C (CDKL1; thermal stability, DSF; 10 µM).
For NS(=O)(=O)c1ccc(CNc2nc(Nc3cccc(NC(=O)N4CCCC4)c3)ncc2C2CC2)cc1, the remaining activity was 82% (ULK1; enzyme activity, inhibitor, radiometric; 1 µM).
With CC1(C)NC(=O)c2[nH]c3c(Cl)c(Cl)ccc3c2C1C#N (stereo not shown) the ΔTm was 0 °C (CDKL1; thermal stability, DSF; 10 µM).
With Nc1ncnc2occ(-c3ccc(NC(=O)Nc4cc(C(F)(F)F)ccc4F)cc3)c12 the remaining signal was 0.05% (Myosin-IIIa (MYO3A, Homo sapiens, UniProt Q8NEV4); cell-free assay; 20 µM).
The remaining activity of O=C(NCCCNc1nc(Nc2cccc(CN3CCOCC3)c2)ncc1C1CC1)C1CCC1 is reported as 9% (ULK1; enzyme activity, inhibitor, radiometric; 1 µM).
Cc1cc(NC(=O)c2cccc3cc(-c4cccc5[nH]nc(N)c45)ccc23)ccc1F gave an activity vs control of 145% (Hepatocyte growth factor receptor (MET, Homo sapiens, UniProt P08581, D1228H); enzyme activity, inhibitor; 0.1 µM).
CCN1CCN(Cc2ccc(NC(=O)c3ccc(C)c(Oc4ccnc5[nH]ccc45)c3)cc2C(F)(F)F)CC1 gave an inhibition of -13.9% (Eukaryotic elongation factor 2 kinase (EEF2K, Homo sapiens, UniProt O00418); target engagement in cells, inhibitor, chemoproteomics; A-375; 50 nM).
For Cc1ccc(NC(=O)c2ccc(C)c(C(F)(F)F)c2)cc1C#Cc1nn(C2CCC(O)CC2)c2ncnc(N)c12 (stereo not shown), the remaining signal was 136% (Hepatocyte growth factor receptor (MET, Homo sapiens, UniProt P08581, M1250T); cell-free assay; 10 µM).
O=S1(=O)O[C@@H]2[C@H](O)[C@@H](O)[C@H](O)[C@@H](CO)[C@@H]2O1 gave a kinact/KI of 1070 M⁻¹ s⁻¹ (Lysosomal alpha-glucosidase (GAA, Homo sapiens, UniProt P10253); enzyme activity, inhibitor; pH 4.8).
CN1CCc2cc(Nc3ncc(C4CC4)c(NCCCNC(=O)C4CCC4)n3)ccc2C1 gave a remaining activity of 1% (ULK1; enzyme activity, inhibitor, radiometric; 1 µM).
With Cn1c2c(c3ccc(Cl)c(Cl)c31)C(C#N)C(C)(C)NC2=O (stereo not shown) the ΔTm was 0 °C (CDKL1; thermal stability, DSF; 10 µM).
The remaining activity of Cc1nn(CC(F)(F)F)cc1Nc1ncc(Br)c(NCCc2cnc[nH]2)n1 is reported as 20% (ULK1; enzyme activity, inhibitor, radiometric; 1 µM).
The ΔTm of Cn1c2c(c3ccc(Cl)c(Cl)c31)C(C#N)C1(CCOCC1)NC2=O (stereo not shown) is reported as -0.1 °C (CDKL1; thermal stability, DSF; 10 µM).
FC(F)(F)Oc1cccc(-c2cnc3ccc(-c4ccncc4)nn23)c1 gave an activity vs control of 94% (Mitogen-activated protein kinase kinase kinase 1 (MAP3K1, Homo sapiens, UniProt Q13233); enzyme activity, inhibitor, radiometric; 5 µM).
With Cc1cnc(NC2CCOCC2)nc1-n1cnc(C(=O)NC(CN)c2cc(F)cc(Cl)c2)c1 (stereo not shown) the remaining activity was 1% (Mitogen-activated protein kinase 1 (Mapk1, Mus musculus, UniProt P63085); enzyme activity, inhibitor, radiometric; 1 µM).
For NS(=O)(=O)c1ccc(CNc2ccnc(Nc3cccc(CN4CCOCC4)c3)n2)cc1, the remaining activity was 92% (ULK1; enzyme activity, inhibitor, radiometric; 1 µM).
Cn1c2c(Cl)c(Cl)ccc2c2cc[nH]c(=O)c21 has a ΔTm of -0.1 °C (CDKL1; thermal stability, DSF; 10 µM).
